From ChEMBL document CHEMBL1122181 (J Med Chem, 1982)
Calls of active or inactive are those of the source. The calls are words filed in the database; no cut-off is given here.

Tests used:
[1] = system: Mus musculus; assay: Analgesic activity was determined by writhing test after subcutaneous administration in mice; type: functional; conditions: sc
How it was run: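 Phenylquinone-induced writhing; compound given subcutaneously in distilled water. Potency derived by probit analysis, reported with 95% confidence limits.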

[2] = system: Mus musculus; assay: Analgesic activity was determined by tail flick assay after subcutaneous administration in mice; type: functional; conditions: sc
How it was run: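 Tail-flick method; compound given subcutaneously in normal saline. Potency derived by probit analysis, reported with 95% confidence limits.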

[3] = system: Mus musculus; assay: Analgesic activity was determined by tail flick assay after subcutaneous administration in mice; Inactive; type: functional, organism-based

Structure (SMILES) | ED50 [1] [mg/kg] | ED50 [2] [mg/kg] | ED50 [3]
COc1ccc2c3c1O[C@H]1[C@@H](O)C=C[C@H]4[C@@H](C2)N(C)CC[C@@]341 [CODEINE] | 2.3 | 39 | 
COc1ccc2c(c1)C13CCCCC1C(C2)N(C)CC3 (stereo not drawn) [RACEMETHORPHAN] | 0.64 | 6.78 | 
CN1CCC23c4c5ccc(OC(C)(C)C)c4O[C@H]2[C@@H](O)C=CC3C1C5 (some centres not stated) | 26.8 |  | inactive
CN1CC[C@]23CCCC[C@H]2[C@H]1Cc1ccc(O)cc13 [LEVORPHANOL] | 0.1 | 1.3 | 
CN1CCC23CCCCC2C1Cc1ccc(OC(C)(C)C)cc13 (configuration not stated) | 5 | 5.81 | 
CN1CC[C@]23c4c5ccc(O)c4O[C@H]2[C@@H](O)C=C[C@H]3[C@H]1C5 [MORPHINE] | 0.46 | 4.06 | 
